Data on one compound can be found in ChEMBL document CHEMBL1136933 (J Med Chem, 2009).

For data set [1], the target named is T1, Muscarinic acetylcholine receptor M1 (Rattus norvegicus, UniProt P08482).
T1 sequence (P08482 whole entry): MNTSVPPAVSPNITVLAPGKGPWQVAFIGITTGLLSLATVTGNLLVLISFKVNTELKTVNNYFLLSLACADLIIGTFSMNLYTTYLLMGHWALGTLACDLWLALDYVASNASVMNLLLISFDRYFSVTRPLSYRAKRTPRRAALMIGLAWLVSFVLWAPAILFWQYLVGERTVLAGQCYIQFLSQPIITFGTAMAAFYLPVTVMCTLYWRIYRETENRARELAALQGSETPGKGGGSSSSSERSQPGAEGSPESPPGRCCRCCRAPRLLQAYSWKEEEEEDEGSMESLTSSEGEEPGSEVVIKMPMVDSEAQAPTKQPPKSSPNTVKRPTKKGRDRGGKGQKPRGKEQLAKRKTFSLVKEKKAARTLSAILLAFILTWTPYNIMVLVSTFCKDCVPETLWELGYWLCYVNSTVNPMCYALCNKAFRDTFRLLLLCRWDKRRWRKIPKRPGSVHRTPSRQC
The experiment in a line: Activation of rat muscarinic M1 receptor expressed in CHO cells co-expressing Gq protein assessed as potentiation of acetylcholine-induced intracellular Ca2+ mobilization. It is filed as functional, cell-based.

Data set [2] concerns the target T2, Muscarinic acetylcholine receptor M1 (Rattus norvegicus) (UniProt P08482).
T2 sequence (whole entry): T1 sequence (P08482 whole entry)
The data set can be described thus: Activation of rat muscarinic M1 receptor expressed in CHO cells co-expressing Gq protein assessed as potentiation of acetylcholine-induced intracellular Ca2+ mobilization at 30 uM relative to acetylcholine. The data set is classed as functional, cell-based.

Data set [3] concerns the target T3, Muscarinic acetylcholine receptor M5 (Homo sapiens, UniProt P08912).
T3 sequence (P08912 whole entry): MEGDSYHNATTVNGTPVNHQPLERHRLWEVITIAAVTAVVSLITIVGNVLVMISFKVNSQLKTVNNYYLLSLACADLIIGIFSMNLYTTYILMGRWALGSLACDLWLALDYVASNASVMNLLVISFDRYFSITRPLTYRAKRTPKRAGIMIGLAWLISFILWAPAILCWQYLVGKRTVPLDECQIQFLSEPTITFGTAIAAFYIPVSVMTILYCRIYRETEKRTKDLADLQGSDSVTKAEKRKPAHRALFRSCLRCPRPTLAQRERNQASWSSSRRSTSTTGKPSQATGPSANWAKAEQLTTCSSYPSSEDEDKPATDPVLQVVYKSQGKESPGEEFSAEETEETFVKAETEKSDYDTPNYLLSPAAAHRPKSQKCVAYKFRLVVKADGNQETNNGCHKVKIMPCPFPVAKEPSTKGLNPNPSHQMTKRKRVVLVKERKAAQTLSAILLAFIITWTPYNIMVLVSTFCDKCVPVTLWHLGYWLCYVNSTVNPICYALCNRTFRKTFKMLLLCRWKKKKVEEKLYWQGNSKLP
The data set can be described thus: Activation of human muscarinic M5 receptor expressed in CHO cells coexpressing Gq protein assessed as potentiation of acetylcholine-induced intracellular Ca2+ mobilization. It is filed as functional, cell-based. (Calcium flux is commonly read through the fluorescence of an indicator in the cells.)

Data set [4] has as its target T4, Muscarinic acetylcholine receptor M5 (Homo sapiens) (UniProt P08912).
T4 sequence (whole entry): T3 sequence (P08912 whole entry)
The data set can be described thus: Activation of human muscarinic M5 receptor expressed in CHO cells coexpressing Gq protein assessed as potentiation of acetylcholine-induced intracellular Ca2+ mobilization at 30 uM relative to acetylcholine. It is filed as functional, cell-based.

Data set [5] has as its target T5, Muscarinic acetylcholine receptor M2 (Rattus norvegicus) (UniProt P10980).
T5 sequence (whole entry): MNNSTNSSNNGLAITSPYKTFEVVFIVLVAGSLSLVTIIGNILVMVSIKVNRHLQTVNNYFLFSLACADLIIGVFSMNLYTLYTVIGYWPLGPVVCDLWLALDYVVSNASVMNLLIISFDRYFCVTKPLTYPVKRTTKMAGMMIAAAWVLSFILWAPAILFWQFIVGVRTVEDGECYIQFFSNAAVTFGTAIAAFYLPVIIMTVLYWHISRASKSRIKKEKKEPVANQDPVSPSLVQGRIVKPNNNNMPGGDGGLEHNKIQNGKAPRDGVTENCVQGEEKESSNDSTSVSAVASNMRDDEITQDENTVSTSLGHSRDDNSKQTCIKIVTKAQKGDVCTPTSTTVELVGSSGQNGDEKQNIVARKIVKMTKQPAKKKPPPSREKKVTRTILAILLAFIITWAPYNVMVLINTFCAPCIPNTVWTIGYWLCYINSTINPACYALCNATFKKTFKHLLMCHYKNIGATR
The experiment in a line: Activation of rat muscarinic M2 receptor expressed in CHO cells coexpressing chimeric Gqi5 protein assessed as potentiation of acetylcholine-induced intracellular Ca2+ mobilization up to 30 uM. It is filed as functional, cell-based.

The nature of data set [6]: Selectivity ratio of EC50 for rat muscarinic M1 receptor to EC50 for human muscarinic M5 receptor.
Data set [7] is described as follows: Selectivity ratio of EC50 for rat muscarinic M2 receptor to EC50 for human muscarinic M5 receptor.
The species named for a further data set is Homo sapiens. The experiment in a line: Selectivity ratio of EC50 for human muscarinic M3 receptor to EC50 for human muscarinic M5 receptor.
The nature of data set [8]: Selectivity ratio of EC50 for rat muscarinic M4 receptor to EC50 for human muscarinic M5 receptor.
The target of data set [9] is T4, Muscarinic acetylcholine receptor M5 (Homo sapiens). The data set can be described thus: Intrinsic activity at human muscarinic M5 receptor expressed in CHO cells coexpressing Gq protein up to 30 uM by calcium mobilization assay in absence of acetylcholine. It is filed as functional, cell-based.
Data set [10] shares this target. The data set can be described thus: Displacement of [3H]NMS from human muscarinic M5 receptor expressed in CHO cells coexpressing Gq protein up to 30 uM by scintillation counting. The data set is classed as cell-based.
The target is the same in data set [11]. The experiment in a line: Activation of human muscarinic M5 receptor expressed in CHO cells coexpressing Gq protein assessed as increase in acetylcholine affinity at 30 uM by [3H]NMS competition binding assay relative to control. The data set is classed as cell-based.
Data set [12] in a line: Cmax in Sprague-Dawley rat plasma at 10 mg/kg, ip within 1 hr. It is filed as ADME, organism-based. On the set-up: dose 10 mg/kg, route intraperitoneal. In a few lines:
(§1)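 Male Sprague-Dawley rats (225-250 g) dosed ip at 10 mg/kg as a 5 mg/ml micro-suspension in 10% Tween 80 in sterile water. Plasma and brain sampled at 0.5, 1, 3 and 6 h, three animals per time point. Quantified by protein precipitation and LC-MS/MS against an internal standard. Brain values corrected for residual blood. PK parameters derived by noncompartmental analysis.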

Data set [13] can be described thus: Tmax in Sprague-Dawley rat plasma at 10 mg/kg, ip. The data set is classed as ADME, organism-based. On the set-up: dose 10 mg/kg, route intraperitoneal. In a few lines:
as §1

Data set [14] can be described thus: Tmax in Sprague-Dawley rat brain at 10 mg/kg, ip. On the set-up: dose 10 mg/kg, route intraperitoneal. The data set is classed as ADME, organism-based. Summed up:
as §1

In the next data set the test system is Plasma. The experiment in a line: Elimination half life in Sprague-Dawley rat plasma at 10 mg/kg, ip. The data set is classed as ADME, organism-based. On the set-up: dose 10 mg/kg, route intraperitoneal. Particulars: in vivo. Summed up: as §1
Data set [15] can be described thus: Elimination half life in Sprague-Dawley rat brain at 10 mg/kg, ip. Particulars: read-out: beta t1/2 (converted). On the set-up: dose 10 mg/kg, route intraperitoneal. It is filed as ADME, organism-based. In a few lines: as §1
Data set [16] in a line: AUC (0 to 6 hrs) in Sprague-Dawley rat plasma at 10 mg/kg, ip. On the set-up: time < 6 hr, dose 10 mg/kg, route intraperitoneal. The data set is classed as ADME, organism-based. Summed up: as §1
Data set [17] is described as follows: AUC (0 to 6 hrs) in Sprague-Dawley rat brain at 10 mg/kg, ip. It is filed as ADME, organism-based. On the set-up: time < 6 hr, dose 10 mg/kg, route intraperitoneal. In a few lines:
as §1

Data set [18] can be described thus: Apparent oral clearance in Sprague-Dawley rat plasma at 10 mg/kg, ip. On the set-up: dose 10 mg/kg. It is filed as ADME, organism-based. Summed up:
as §1

A short description of data set [19]: Ratio of AUC (0 to 6 hrs) in Sprague-Dawley rat brain to AUC (0 to 6 hrs) in Sprague-Dawley rat plasma at 10 mg/kg, ip. It is filed as ADME, organism-based. On the set-up: dose 10 mg/kg, route intraperitoneal. In a few lines:
as §1

The source made the active and inactive calls. The rule behind the calls is not given here.

In the case of `COc1ccc(CN2C(=O)C(=O)c3cc(OC(F)(F)F)ccc32)cc1`, the results for the concentration for a half-maximal effect (EC50) in [1] and in data set [3] were > 30000 nM and 1160 nM, respectively. For the same compound, the %max in [2] worked out at 12.7%; in [4], 60.7%. Moreover, the outcome in [5], in data set [9] and in data set [10] was inactive. Moreover, the Ratio EC50 (in data set [6]; in data set [7]; in the data set listed under Homo sapiens; in data set [8]) was > 30 each time. The fold change (FC) in [11] was determined as 10. Also, the Cmax (commonly the maximum level reached in the sampled fluid or tissue) in data set [12] is 162 ng/mL. The Tmax (in general, the time at which the peak concentration occurs) in data set [13] was 1 h; in data set [14] it was 0.5 h. The “beta t1/2” value with Plasma came to 4.7 h. In addition, the half-life in data set [15] is 3.69 h. Besides, the figures for the AUC(0-t) at 6 h in data set [16] and in data set [17] were 621 ng·h/mL and 159 ng·h/mL, respectively. Further, in data set [18], the CL/F (as a rule, the apparent clearance, not corrected for the fraction that reaches the circulation) amounted to 145 mL/min. The “Ratio AUC” value in data set [19] is given as 0.25.
